Rows were chosen to be rich in hits. Some 3.4% of all compounds tested hit in one or more screens of this group.
PKD1 kinase inh = inhibitors of human PKD1 kinase, biochemical, fluorescence polarization; PKD1 kinase fluorescence polarization assay; 200,000 compounds, 0.056% hits; AID 797, 2007; inhibition, % (test concentration not listed); in the data active means inhibition above about 50%
Target sequence (Q15139 whole entry, looked up): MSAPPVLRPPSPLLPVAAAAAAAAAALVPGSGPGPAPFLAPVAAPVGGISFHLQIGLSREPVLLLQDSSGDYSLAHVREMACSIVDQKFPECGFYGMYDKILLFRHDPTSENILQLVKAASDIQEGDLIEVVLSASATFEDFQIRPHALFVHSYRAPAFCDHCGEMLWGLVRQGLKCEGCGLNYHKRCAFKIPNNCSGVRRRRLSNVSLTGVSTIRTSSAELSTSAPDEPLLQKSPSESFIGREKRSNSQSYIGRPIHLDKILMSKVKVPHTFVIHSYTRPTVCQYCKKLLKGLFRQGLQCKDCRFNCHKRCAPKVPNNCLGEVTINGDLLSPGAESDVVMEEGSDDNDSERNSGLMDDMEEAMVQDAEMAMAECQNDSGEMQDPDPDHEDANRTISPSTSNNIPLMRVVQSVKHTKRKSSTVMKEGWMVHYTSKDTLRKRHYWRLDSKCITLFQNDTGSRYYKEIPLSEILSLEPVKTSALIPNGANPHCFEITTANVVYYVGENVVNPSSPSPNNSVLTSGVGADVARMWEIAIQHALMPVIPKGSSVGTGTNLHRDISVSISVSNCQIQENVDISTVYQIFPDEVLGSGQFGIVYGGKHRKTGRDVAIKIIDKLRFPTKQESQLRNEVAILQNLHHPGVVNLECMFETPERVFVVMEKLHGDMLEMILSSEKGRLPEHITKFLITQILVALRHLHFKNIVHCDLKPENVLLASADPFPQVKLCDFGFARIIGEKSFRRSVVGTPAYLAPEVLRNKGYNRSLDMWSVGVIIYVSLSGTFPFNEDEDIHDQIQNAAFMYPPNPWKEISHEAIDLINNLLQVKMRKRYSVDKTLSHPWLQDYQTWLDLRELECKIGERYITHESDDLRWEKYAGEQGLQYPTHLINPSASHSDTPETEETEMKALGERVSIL
Cl transport mod = KCC2 cotransporter modulators, thallium flux, primary screen, cell-based, HEK293 KCC2, FluoZin-2 fluorescence, MLSMR. Solute carrier family 12 member 5 (Homo sapiens), Q9H2X9. KCC2 cells, thallium flux FluoZin-2 fluorescence. B-score of Tl+ flux slope (higher = more flux/activation; lower = inhibition) at 10 µM. 190,000 compounds, 2.2% hits. AID 1456, 2008;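 active means thallium flux slope and its plate-corrected score both differing from the plate sample mean at a set confidence after two filtering rounds, in either direction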;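 further: slope of fluorescence scaled to starting intensity during 10 to 20 s after thallium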
MDM2 E3 inh = MDM2-luciferase reporter signal enhancers, primary screen, MDM2 E3 ligase inhibitor project, cell-based, luminescence, 1536-well. E3 ubiquitin-protein ligase Mdm2 (Homo sapiens), Q00987. cell-based MDM2 ubiquitination luciferase reporter, 2 h; 0 = plate control, 100 = twice control, blank-subtracted. signal enhancement, % at 5 µM. 210,000 compounds, 0.11% hits. AID 1230, 2008;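 active means signal enhancement of 30% or more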;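 further: luminescence tracks abundance of the self-degrading MDM2-luciferase fusion protein; higher signal means inhibition of MDM2 E3 ligase activity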
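system = mammalian cells stably expressing self-ubiquitinating, self-degrading MDM2 E3–luciferase fusion | quantity = 2000 cells per well seeded | incubation = 4 h cell settling then 2 h compound exposure, 37 °C | signal = SteadyLite luminescence, 15 min reagent step | benchmarks = plate control and blank wells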
DTT redox prof = compounds producing H2O2 with reducing agent – biochemical, NIH compound library profiling, artefact control for MLSCN library redox annotation, primary screen; DTT-dependent redox cycling H2O2, phenol red/HRP absorbance; 100% = 100 µM peroxide control, 0% = buffer; activation, % at 10 µM; 200,000 compounds, 0.03% hits;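 active means activation of at least 50% relative to the plate's high and low controls in the primary single-dose screen; inactive means activation below 50%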;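 further: compound incubated with DTT at 0.8 mM final as the reducing agent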
ROMK mod = ROMK potassium channel modulators, primary screen, cell-based, thallium flux, MLSMR library. AID 1918, 2009. B-score at 10 µM. 130,000 compounds, 2% hits. ATP-sensitive inward rectifier potassium channel 1 (Homo sapiens), P48048. Tet-inducible ROMK, thallium flux fluorescence; actives lie on both sides;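 active means signal ratio slope over the read window, or its plate-corrected B-score, at least 3 SD from the plate mean, either direction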;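 further: B-score of the F/F0 ratio slope over 7 to 12 s after thallium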
p97 ATPase inh = inhibitors of human p97 ATPase, primary screen, biochemical; Transitional endoplasmic reticulum ATPase (Homo sapiens), P55072; recombinant p97 ATPase, Kinase-Glo ATP luminescence, 3 h; inhibition, % at 8 µM; 220,000 compounds, 0.42% hits; in the data active means inhibition above about 15%;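 further: 0% = DMSO vehicle and 100% = wells lacking enzyme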
The depositor's hits bear a star; . = no result given.

SMILES	PKD1 kinase inh	Cl transport mod	MDM2 E3 inh	DTT redox prof	ROMK mod	p97 ATPase inh
Cc1[nH][nH]c(=O)c1C(c1c(C)[nH][nH]c1=O)c1cn(Cc2ccc(F)cc2)c2ccccc12	-11	-0.095	-8	0	-4.8*	26*
Cc1cccc(C(=O)NC(=S)Nc2ccccc2C(F)(F)F)c1	-6	19*	-2	0	.	1
Cc1cccc(C)c1NC(=S)NC(=O)c1ccccc1F	4	35*	.	0	-0.32	2
Cc1ccc([N+](=O)[O-])cc1NC(=S)NC(=O)c1ccco1	1	15*	-8	0	.	4
COC(Cn1cc(C)c(=O)[nH]c1=O)OC	-3	-0.0083	42*	-2	.	8
CCOC(=O)C1=NN(c2ccccc2)C2C(=O)N(c3ccccc3OC)C(=O)C12 (centres undefined)	.	0.25	0	.	.	-1
CCc1ccc(C2C(C#N)=C(N)SC(N)=C2C#N)cc1	5	7.9*	-16	1	-4.2*	-2
O=C(CSc1nnc(-c2ccco2)n1-c1ccccc1)NCc1ccco1	-3	-0.02	7	2	.	7
CN(C)CCNC(=O)/C(=C/c1ccc(-c2ccc(Cl)cc2Cl)o1)NC(=O)c1ccccc1	14	0.18	-11	0	.	-6
O=C(NC(=S)N1CCCCCC1)c1ccc(Cl)cc1Cl	-4	88*	-12	0	7.1*	-1
CC1CCc2c(sc(NC(=O)COC(=O)c3ccccc3NCc3ccco3)c2C#N)C1 (centres undefined)	-4	1	-1	0	0.53	-7
O=C(NC(=S)Nc1cc([N+](=O)[O-])ccc1Cl)c1ccccc1	-7	11*	-2	0	1.4	2
COc1cccc(NC(=O)CSc2nnc(CNC(=O)c3ccccc3)n2C)c1	-2	0.36	-24	-1	.	-5
Cc1cccc(C)c1NC(=O)C(=O)NCc1ccccn1	6	-0.14	-6	2	.	7
Cc1nc(N)c(C#N)c(-c2ccccc2)c1C	0	0.027	-8	0	.	4
CCCCNC(=S)Nc1ccc([N+](=O)[O-])cc1	-6	-0.97	-5	0	0.98	2
O=C(O)c1cn(-c2ccccc2)nc1-c1ccc(Cl)cc1	-7	-3.8*	.	0	.	-4
O=C(CCN1CCOCC1)Nc1cccc(Br)c1	-6	0.016	-9	-3	.	-5
CCOc1ccc(-c2nnc3sc(-c4c(OC)cccc4OC)nn23)cc1	12	-0.77	.	1	0.33	-6
CC(C)N(Cc1ccccc1)C(=S)NC(=O)C1(C)CC1(Cl)Cl (centres undefined)	4	85*	-12	0	5.1*	5
COc1ccc(C(=O)NNC(=S)NC(=O)/C=C/c2cccs2)cc1	2	13*	-25	0	3.7*	5
O=S1(=O)C=C(Sc2nc3ccccc3s2)c2ccccc21	-5	3.6	52*	-3	.	7
COc1ccc(CC(=O)N2CCC(Nc3nc4ccccc4n3Cc3ccc(F)cc3)CC2)cc1	-5	-0.21	-12	1	-4*	-3
Cc1ccccc1NC(=S)N/N=C/c1ccc(O)cc1O	.	-1.1	-16	.	.	11
COc1ccccc1N1CCN(CC(O)COc2ccc3c(c2)OCO3)CC1 (centres undefined)	-1	0.2	-7	0	-0.88	0
SMILES	PKD1 kinase inh	Cl transport mod	MDM2 E3 inh	DTT redox prof	ROMK mod	p97 ATPase inh
CCC(C)NCCCCOc1ccc(C)cc1[N+](=O)[O-] (centres undefined)	11	1.2	-1	0	-1.3	-2
COc1ccccc1CN(C)CC(=O)Nc1ccc(Cl)cc1F	-4	-0.11	-12	-2	-1	-9
Cc1ccc(NC(=S)NNc2ncc(C(F)(F)F)cc2Cl)c(C)c1	-7	4.3*	-3	1	-1.4	4
CCN(CC)CCN1C(=O)c2oc3ccccc3c(=O)c2C1c1cccc(Br)c1 (centres undefined)	-4	24*	-21	-1	-0.86	-10
O=C(NCc1ccccc1)c1noc2c1CCCC2	-1	0.8	-5	-3	.	2
O=C(Nc1ccc(F)cc1)c1ccccc1S(=O)(=O)c1ccccc1[N+](=O)[O-]	4	1.2	49*	0	0.011	-5
Cc1cc(=S)[nH]c2c(C)cccc12	2	31*	-16	0	1.6	2
COc1ccc2[nH]c3c(N4CC(C)OC(C)C4)ncnc3c2c1 (centres undefined)	2	.	35*	0	-1.1	2
N#CC1=C(N)NC(SCC(=O)Nc2ccc(Br)cc2)=C(C#N)C12CCCCC2	-4	-4.9*	-8	-1	-2.3	5
CC(C)C1Nc2ccc(S(N)(=O)=O)cc2C2C=CCC21 (centres undefined)	-8	-0.22	8	-3	.	-4
COc1ccc(C)cc1NC(=O)CN(c1ccc(C)cc1)S(C)(=O)=O	1	0.53	-12	0	-0.17	7
O=C(/C=C/c1cccs1)NC(=S)NNC(=O)c1ccccc1O	1	12*	-8	-1	3.1*	6
CC1CCc2[nH]nc(C(=O)O)c2C1 (centres undefined)	-10	0.22	-28	-2	.	-2
CCCCP(=O)(CCCC)CCP(=O)(c1ccccc1)c1ccccc1	5	0.38	-7	0	.	1
Cc1ccc(-c2nnn(CC(=O)N(CCN3CCOCC3)C(C(=O)NC3CCCC3)c3ccncc3)n2)o1 (centres undefined)	-6	0.76	-11	-1	-0.0028	4
O=C(COC(=O)c1ccccc1C(=O)c1ccc(Cl)c([N+](=O)[O-])c1)NC1CCCCCC1	6	1.3	33*	0	-1.8	2
O=C(C#Cc1ccccc1)c1cccc([N+](=O)[O-])c1	11	0.95	-13	-2	.	15*
CCOC(=O)N1CCC(=NNc2ccc(S(=O)(=O)N3CCOCC3)cc2[N+](=O)[O-])CC1	-1	0.16	-6	0	0.12	10

Screening results deposited in PubChem BioAssay by several laboratories.
